These results are taken from ChEMBL document CHEMBL5042553 (J Med Chem, 2022).

Active and inactive are the calls of the source. The calls are words filed in the database; no cut-off is given here.

In test [1] the target is T1, von Hippel-Lindau disease tumor suppressor/Histone deacetylase 3 (Homo sapiens, UniProt O15379+P40337). In words: Protac activity at VHL/HDAC3 in human HCT-116 cells assessed as induction of HDAC3 degradation incubated for 24 hrs by Western blot analysis. Type of test: cell-based. (In general: Immunoblotting shows a protein as a band on a membrane.)
Target sequence in this assay (O15379 whole entry): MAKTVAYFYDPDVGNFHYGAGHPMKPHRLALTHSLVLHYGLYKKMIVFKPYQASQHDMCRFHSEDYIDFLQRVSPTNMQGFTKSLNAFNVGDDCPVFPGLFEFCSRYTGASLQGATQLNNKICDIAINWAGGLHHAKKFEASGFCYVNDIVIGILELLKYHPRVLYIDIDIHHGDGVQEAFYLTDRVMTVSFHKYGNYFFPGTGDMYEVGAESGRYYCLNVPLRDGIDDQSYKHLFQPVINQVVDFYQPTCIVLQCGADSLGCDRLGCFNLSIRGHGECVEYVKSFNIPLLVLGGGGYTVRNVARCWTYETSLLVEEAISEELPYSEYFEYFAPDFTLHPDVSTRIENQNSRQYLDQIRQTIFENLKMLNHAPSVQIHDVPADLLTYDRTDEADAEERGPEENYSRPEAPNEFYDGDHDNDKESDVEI
Target sequence in this assay (P40337 whole entry): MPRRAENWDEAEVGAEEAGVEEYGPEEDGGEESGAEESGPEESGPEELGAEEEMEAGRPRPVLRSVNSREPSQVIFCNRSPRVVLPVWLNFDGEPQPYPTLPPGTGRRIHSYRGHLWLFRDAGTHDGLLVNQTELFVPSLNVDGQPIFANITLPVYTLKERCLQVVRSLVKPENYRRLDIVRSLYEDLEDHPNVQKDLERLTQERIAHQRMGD
The test system of test [2] is HCT-116. Kind of test: Cytotoxicity against human HCT-116 cells assessed as reduction in cell viability measured after 48 hrs by cell-titer glo assay. Type of test: functional, cell-based.
Test [3] in a line: Inhibition of HDAC1-CoREST-LSD1 (unknown origin) using Boc- (Ac)Lys-AMC as substrate preincubated for 1 hr followed by substrate addition and measured after 1 hr by fluorescent assay. Also on record: species or system Homo sapiens.
The nature of test [4]: Inhibition of HDAC3-SMRT (unknown origin) using Boc- (Ac)Lys-AMC as substrate preincubated for 1 hr followed by substrate addition and measured after 1 hr by fluorescent assay. The arrangement: species or system Homo sapiens.
Test [5] can be described thus: Inhibition of HDAC2-CoREST-LSD1 (unknown origin) using Boc- (Ac)Lys-AMC as substrate preincubated for 1 hr followed by substrate addition and measured after 1 hr by fluorescent assay. The arrangement: species or system Homo sapiens.
Test [6] addresses T2, von Hippel-Lindau disease tumor suppressor/Histone deacetylase 1 (Homo sapiens, UniProt Q13547+P40337). In words: Protac activity at VHL/HDAC1 in human HCT-116 cells assessed as induction of HDAC1 degradation incubated for 24 hrs by Western blot analysis. Type of test: cell-based.
Target sequence in this assay (Q13547 whole entry): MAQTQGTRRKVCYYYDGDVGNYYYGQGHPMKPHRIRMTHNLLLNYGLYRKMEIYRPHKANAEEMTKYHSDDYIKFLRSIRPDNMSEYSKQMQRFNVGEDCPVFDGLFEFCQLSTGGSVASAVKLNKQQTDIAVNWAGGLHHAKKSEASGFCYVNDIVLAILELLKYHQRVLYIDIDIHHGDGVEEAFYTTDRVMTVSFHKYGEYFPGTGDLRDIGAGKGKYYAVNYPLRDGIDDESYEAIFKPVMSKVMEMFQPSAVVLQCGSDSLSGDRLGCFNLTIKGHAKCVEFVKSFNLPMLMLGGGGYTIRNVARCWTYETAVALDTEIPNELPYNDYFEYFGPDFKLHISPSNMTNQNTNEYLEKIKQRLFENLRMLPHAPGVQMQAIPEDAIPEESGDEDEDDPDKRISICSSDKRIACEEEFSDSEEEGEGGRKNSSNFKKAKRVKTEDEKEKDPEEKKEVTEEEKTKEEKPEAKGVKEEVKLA
Target sequence in this assay (P40337 whole entry): as the sequence (P40337 whole entry) above
The target of test [7] is T3, von Hippel-Lindau disease tumor suppressor/Histone deacetylase 2 (Homo sapiens) (UniProt Q92769+P40337). Kind of test: Protac activity at VHL/HDAC2 in human HCT-116 cells assessed as induction of HDAC2 degradation at 1 to 10 uM incubated for 24 hrs by Western blot analysis. To be noted: dose 1-10 µM. Type of test: cell-based. Put shortly:
(§1)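 HCT116 cells (37 °C, 5% CO₂) seeded for 24 h, then given DMSO or PROTAC (0.01–10 μM) in fresh medium for 2–48 h. Lysates made in Tris/NaCl/NP-40/Triton X-100 buffer with protease inhibitor; histones acid-extracted with 0.4 N H₂SO₄. 30 μg protein or 10 μL histone extract per lane run on 4–12% bis-Tris gels. Quantitative western blotting used IR-dye secondaries and band densitometry, referenced to DMSO; two independent biological replicates.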

Test [8] has as its target T2, von Hippel-Lindau disease tumor suppressor/Histone deacetylase 1. In words: Protac activity at VHL/HDAC1 in human HCT-116 cells assessed as induction of HDAC1 degradation at 1 to 10 uM incubated for 24 hrs by Western blot analysis. Type of test: cell-based. To be noted: dose 1-10 µM. Put shortly: as §1
Target sequence in this assay (P40337 whole entry, looked up): as the sequence (P40337 whole entry) above
Target sequence in this assay (Q13547 whole entry, looked up): as the sequence (Q13547 whole entry) above
Test [9] has as its target T1, von Hippel-Lindau disease tumor suppressor/Histone deacetylase 3. Kind of test: Protac activity at VHL/HDAC3 in human HCT-116 cells assessed as induction of HDAC3 degradation at 1 to 10 uM incubated for 24 hrs by Western blot analysis. Type of test: cell-based. To be noted: dose 1-10 µM. In short, it runs like this: as §1
Target sequence in this assay (O15379 whole entry, looked up): as the sequence (O15379 whole entry) above
Target sequence in this assay (P40337 whole entry, looked up): as the sequence (P40337 whole entry) above
In test [10] the target is T2, von Hippel-Lindau disease tumor suppressor/Histone deacetylase 1. In words: Protac activity at VHL/HDAC1 in human HCT-116 cells assessed as induction of HDAC1 degradation at 1 uM incubated for 24 hrs by Western blot analysis. Type of test: cell-based. Put shortly:
as §1
Target sequence in this assay (P40337 whole entry, looked up): as the sequence (P40337 whole entry) above
Target sequence in this assay (Q13547 whole entry, looked up): as the sequence (Q13547 whole entry) above

Test [11] concerns the target T1, von Hippel-Lindau disease tumor suppressor/Histone deacetylase 3. In words: Protac activity at VHL/HDAC3 in human HCT-116 cells assessed as induction of HDAC3 degradation at 10 uM incubated for 24 hrs by Western blot analysis. Type of test: cell-based. Put shortly: as §1
Target sequence in this assay (O15379 whole entry, looked up): as the sequence (O15379 whole entry) above
Target sequence in this assay (P40337 whole entry, looked up): as the sequence (P40337 whole entry) above
For test [12] the target is unchanged. Kind of test: Protac activity at VHL/HDAC3 in human HCT-116 cells assessed as induction of HDAC3 degradation at 10 uM measured after 36 to 48 hrs by Western blot analysis. The note with it: time 36-48 hrs. Type of test: cell-based. In short, it runs like this: as §1
Target sequence in this assay (O15379 whole entry, looked up): as the sequence (O15379 whole entry) above
Target sequence in this assay (P40337 whole entry, looked up): as the sequence (P40337 whole entry) above
Test [13] deals with T3, von Hippel-Lindau disease tumor suppressor/Histone deacetylase 2 (Homo sapiens). Kind of test: Protac activity at VHL/HDAC2 in human HCT-116 cells assessed as induction of HDAC2 degradation at 10 uM measured after 4 hrs by Western blot analysis. Type of test: cell-based. In short, it runs like this:
as §1

The target in test [14] is T2, von Hippel-Lindau disease tumor suppressor/Histone deacetylase 1. Kind of test: Protac activity at VHL/HDAC1 in human HCT-116 cells assessed as reduction in LSD1 level measured after 48 hrs by Western blot analysis. Also on record: scale not given: the % may be the effect or the level left.
Target sequence in this assay (P40337 whole entry, looked up): as the sequence (P40337 whole entry) above
Target sequence in this assay (Q13547 whole entry, looked up): as the sequence (Q13547 whole entry) above
Test [15] concerns the target T3, von Hippel-Lindau disease tumor suppressor/Histone deacetylase 2 (Homo sapiens). In words: Protac activity at VHL/HDAC2 in human HCT-116 cells assessed as fold increase in H3K56ac at 10 uM measured after 8 hrs by Western blot analysis relative to control. Type of test: cell-based. In short, it runs like this: as §1
The subject of test [16] is HCT-116. Kind of test: Induction of apoptosis in HCT-116 cells assessed as accumulation of cells in Sub-G1 phase at 10 uM measured after 48 hrs by flow cytometry analysis. The note with it: Homo sapiens. In general terms: A flow cytometer gives signals particle by particle.
In test [17] the target is T3, von Hippel-Lindau disease tumor suppressor/Histone deacetylase 2 (Homo sapiens). In words: Protac activity at VHL/HDAC2 in human HCT-116 cells assessed as induction of HDAC2 degradation at 1 uM measured upto 48 hrs by Western blot analysis. Type of test: cell-based. The note with it: time hrs <=48. In short, it runs like this: as §1
The target of test [18] is T1, von Hippel-Lindau disease tumor suppressor/Histone deacetylase 3. In words: Protac activity at VHL/HDAC3 in human HCT-116 cells assessed as induction of HDAC3 degradation at 10 uM measured upto 24 hrs by Western blot analysis. Type of test: cell-based. The note with it: time hrs <=24. Put shortly:
as §1
Target sequence in this assay (O15379 whole entry, looked up): as the sequence (O15379 whole entry) above
Target sequence in this assay (P40337 whole entry, looked up): as the sequence (P40337 whole entry) above

For test [19] the target is unchanged. In words: Protac activity at VHL/HDAC3 in human HCT-116 cells assessed as induction of HDAC3 degradation at 1 uM measured after 15 hrs by Western blot analysis. Type of test: cell-based. In short, it runs like this:
as §1
Target sequence in this assay (O15379 whole entry, looked up): as the sequence (O15379 whole entry) above
Target sequence in this assay (P40337 whole entry, looked up): as the sequence (P40337 whole entry) above

For test [20] the target is unchanged. In words: Protac activity at VHL/HDAC3 in human HCT-116 cells assessed as induction of HDAC3 degradation at 1 uM measured after 4 hrs by Western blot analysis. Type of test: cell-based. In short, it runs like this:
as §1
Target sequence in this assay (O15379 whole entry, looked up): as the sequence (O15379 whole entry) above
Target sequence in this assay (P40337 whole entry, looked up): as the sequence (P40337 whole entry) above

The target in test [21] is T2, von Hippel-Lindau disease tumor suppressor/Histone deacetylase 1. In words: Protac activity at VHL/HDAC1 in human HCT-116 cells assessed as induction of HDAC1 degradation at 10 uM measured after 4 hrs by Western blot analysis. Type of test: cell-based. Put shortly:
as §1
Target sequence in this assay (P40337 whole entry, looked up): as the sequence (P40337 whole entry) above
Target sequence in this assay (Q13547 whole entry, looked up): as the sequence (Q13547 whole entry) above

Test [22] has the same target. Kind of test: Protac activity at VHL/HDAC1 in human HCT-116 cells assessed as induction of HDAC1 degradation at 1 uM measured upto 48 hrs by Western blot analysis. Type of test: cell-based. The note with it: time hrs <=48. In short, it runs like this: as §1
Target sequence in this assay (P40337 whole entry, looked up): as the sequence (P40337 whole entry) above
Target sequence in this assay (Q13547 whole entry, looked up): as the sequence (Q13547 whole entry) above
For test [23] the target is unchanged. In words: Protac activity at VHL/HDAC1 in human HCT-116 cells assessed as fold increase in H3K56ac at 10 uM measured after 8 hrs by Western blot analysis relative to control. Type of test: cell-based. Put shortly:
as §1
Target sequence in this assay (P40337 whole entry, looked up): as the sequence (P40337 whole entry) above
Target sequence in this assay (Q13547 whole entry, looked up): as the sequence (Q13547 whole entry) above

For test [24], the system named is HCT-116. In words: Induction of apoptosis in human HCT-116 cells assessed as accumulation of cells in Sub-G1 phase at 10 uM measured after 24 hrs by flow cytometry analysis.
Test [25] has as its target T3, von Hippel-Lindau disease tumor suppressor/Histone deacetylase 2 (Homo sapiens). Kind of test: Protac activity at VHL/HDAC2 in human HCT-116 cells assessed as reduction in LSD1 level measured after 48 hrs by Western blot analysis. The arrangement: scale not given: the % may be the effect or the level left.

T3 sequence (P40337 whole entry, looked up): as the sequence (P40337 whole entry) above
T3 sequence (Q92769 whole entry, looked up): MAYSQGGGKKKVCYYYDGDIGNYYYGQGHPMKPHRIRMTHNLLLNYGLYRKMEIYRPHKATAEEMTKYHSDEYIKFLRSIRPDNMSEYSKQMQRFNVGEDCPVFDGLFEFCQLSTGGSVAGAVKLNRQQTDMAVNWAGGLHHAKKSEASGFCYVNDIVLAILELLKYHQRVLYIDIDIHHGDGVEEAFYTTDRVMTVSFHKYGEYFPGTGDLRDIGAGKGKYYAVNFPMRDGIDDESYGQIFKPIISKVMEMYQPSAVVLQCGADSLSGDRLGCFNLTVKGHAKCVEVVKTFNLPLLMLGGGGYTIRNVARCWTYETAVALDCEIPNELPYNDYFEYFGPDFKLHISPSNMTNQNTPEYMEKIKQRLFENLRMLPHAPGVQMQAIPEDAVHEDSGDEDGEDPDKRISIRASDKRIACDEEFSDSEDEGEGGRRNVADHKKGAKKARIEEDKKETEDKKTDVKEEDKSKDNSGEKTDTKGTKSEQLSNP

Usually DC50 stands for the midpoint of the concentration-degradation curve. As a reminder, the IC50 is the concentration that gives 50% inhibition. Consider `CC(=O)NC(C(=O)N1C[C@H](O)C[C@H]1C(=O)NCc1ccc(-c2scnc2C)cc1OCCCCCCCCCCCC(=O)Nc1ccc(C(=O)Nc2ccccc2N)cc1)C(C)(C)C` (single isomer, unassigned), for which the results for the DC50 in test [1] and in [6] were 1.38 µM and 3.51 µM, respectively. The outcome in the test with HCT-116 [2] was inactive. In addition, the IC50 came out at 1.51 µM in [3], 3.81 µM in [4] and 3.46 µM in [5].
`Cc1ncsc1-c1ccc(CNC(=O)[C@@H]2C[C@@H](O)CN2C(=O)[C@@H](NC(=O)CCCCCCCCCCC(=O)Nc2ccc(C(=O)Nc3cc(-c4cccs4)ccc3N)cc2)C(C)(C)C)cc1`: the result in test [7] and in test [8] was inactive.
`CC(=O)NC(C(=O)N1C[C@H](O)C[C@H]1C(=O)NCc1ccc(-c2scnc2C)cc1OCCCCNC(=O)CCCCC(=O)Nc1ccc(C(=O)Nc2ccccc2N)cc1)C(C)(C)C` (single isomer, unassigned): the result in test [8] was Active.
`Cc1ncsc1-c1ccc(CNC(=O)[C@@H]2C[C@@H](O)CN2C(=O)[C@@H](NC(=O)COCCOCCOCC(=O)Nc2ccc(C(=O)Nc3cc(-c4cccs4)ccc3N)cc2)C(C)(C)C)cc1`: the outcome in [7] and in test [8] was inactive.
As to `CC(=O)NC(C(=O)N1C[C@H](O)C[C@H]1C(=O)NCc1ccc(-c2scnc2C)cc1OCCCCNC(=O)CCCCCCCC(=O)Nc1ccc(C(=O)Nc2ccccc2N)cc1)C(C)(C)C` (single isomer, unassigned), the result in test [8] was Active.
`Cc1ncsc1-c1ccc(CNC(=O)[C@@H]2C[C@@H](O)CN2C(=O)C(NC(=O)CCCCCCCCCCC(=O)Nc2ccc(C(=O)Nc3ccc(F)cc3N)cc2)C(C)(C)C)cc1` (single isomer, unassigned): the outcome in test [9] was Active.
As for `Cc1ncsc1-c1ccc(CNC(=O)[C@@H]2C[C@@H](O)CN2C(=O)[C@@H](NC(=O)CCCCCCCCCC(=O)Nc2ccc(C(=O)Nc3ccccc3N)cc2)C(C)(C)C)cc1`, in test [9], the result was inactive. Moreover, the result in test [7] and in test [8] was Active.
Turning to `Cc1ncsc1-c1ccc(CNC(=O)[C@@H]2C[C@@H](O)CN2C(=O)[C@@H](NC(=O)COCCCCCCOCC(=O)Nc2ccc(C(=O)Nc3ccccc3N)cc2)C(C)(C)C)cc1`, the result in test [10] was inactive.
Consider `Cc1ncsc1-c1ccc(CNC(=O)[C@@H]2C[C@@H](O)CN2C(=O)[C@@H](NC(=O)CCCCCCCC(=O)Nc2ccc(C(=O)Nc3ccccc3N)cc2)C(C)(C)C)cc1`, for which, in [9], the outcome was inactive. Besides, the result in test [7] and in test [8] was Active.
In the case of `Cc1ncsc1-c1ccc(CNC(=O)[C@@H]2CC(O)CN2C(=O)[C@@H](NC(=O)COCCOCCOCCOCC(=O)Nc2ccc(C(=O)Nc3ccccc3N)cc2)C(C)(C)C)cc1` (single isomer, unassigned), the outcome in [9], in test [7] and in test [8] was inactive.
`Cc1ncsc1-c1ccc(CNC(=O)[C@@H]2C[C@@H](O)CN2C(=O)[C@@H](NC(=O)CCCCCCCCCCCCC(=O)Nc2ccc(C(=O)Nc3ccccc3N)cc2)C(C)(C)C)cc1`: the result in test [7] and in [8] was Active.
For `Cc1ncsc1-c1ccc(CNC(=O)[C@@H]2C[C@@H](O)CN2C(=O)[C@@H](NC(=O)COCCOCCOCC(=O)Nc2ccc(C(=O)Nc3ccccc3N)cc2)C(C)(C)C)cc1`, the outcome in test [9], in [7] and in test [8] was inactive.
In the case of `Cc1ncsc1-c1ccc(CNC(=O)[C@@H]2C[C@@H](O)CN2C(=O)[C@@H](NC(=O)CCCCCCCCCCC(=O)Nc2ccc(C(=O)Nc3ccccc3N)cc2)C(C)(C)C)cc1`, the outcome in [11] was Active.
Take `Cc1ncsc1-c1ccc(CNC(=O)[C@@H]2C[C@@H](O)CN2C(=O)[C@@H](NC(=O)COCCCCCCCCCOCC(=O)Nc2ccc(C(=O)Nc3ccc(F)cc3N)cc2)C(C)(C)C)cc1`: the outcome in [10] was Active.
For the compound `Cc1ncsc1-c1ccc(CNC(=O)[C@@H]2C[C@@H](O)CN2C(=O)[C@@H](NC(=O)COCCOCC(=O)Nc2ccc(C(=O)Nc3ccccc3N)cc2)C(C)(C)C)cc1`, the outcome in test [9], in test [7] and in test [8] was inactive.
On to `Cc1ncsc1-c1ccc(CNC(=O)[C@@H]2C[C@@H](O)CN2C(=O)[C@@H](NC(=O)CCCN2CCN(CCCC(=O)Nc3ccc(C(=O)Nc4ccccc4N)cc3)CC2)C(C)(C)C)cc1`, for which the outcome in test [9], in test [7] and in test [8] was inactive.
As to `Cc1ncsc1-c1ccc(CNC(=O)[C@@H]2C[C@@H](O)CN2C(=O)[C@@H](NC(=O)COCCCCCCCCCOCC(=O)Nc2ccc(C(=O)Nc3ccccc3N)cc2)C(C)(C)C)cc1`, the Activity in [12] came to 50%; in [14], 40%; in test [25], 40%. Also, the result (in test [13]; with HCT-116 [16]; in test [17]; in test [10]; in test [19]; in [20]) was Active. For the same compound, the result (in test [21]; in test [22]; in the test with HCT-116 [24]) was Active. Also, the fold change (FC) in test [15] and in [23] was 2 throughout. Moreover, in test [18], the result was inactive.
`Cc1ncsc1-c1ccc(CNC(=O)[C@@H]2C[C@@H](O)CN2C(=O)[C@@H](NC(=O)CCCCCCCC(=O)Nc2ccc(C(=O)Nc3cc(-c4cccs4)ccc3N)cc2)C(C)(C)C)cc1`: the outcome in test [7] and in [8] was inactive.
For the compound `Cc1ncsc1-c1ccc(CNC(=O)[C@@H]2C[C@@H](O)CN2C(=O)C(NC(=O)COCCOCCOCC(=O)Nc2ccc(C(=O)Nc3ccc(F)cc3N)cc2)C(C)(C)C)cc1` (single isomer, unassigned), the outcome in test [11] was Active.
Consider `Cc1ncsc1-c1ccc(CNC(=O)[C@@H]2C[C@@H](O)CN2C(=O)[C@@H](NC(=O)CCCCCCCCC(=O)Nc2ccc(C(=O)Nc3ccccc3N)cc2)C(C)(C)C)cc1`, for which, in test [9], the outcome was inactive. Further, the outcome in test [7] and in [8] was Active.
